Where “and” joins values, the source holds several entries; their conditions need not be identical. Equal entries are not always repeated.
How the values were obtained:
[1] = target: sigma-1 receptor (Cavia porcellus, UniProt Q60492); assay: Sigma-1 receptor competitive binding assay; parameters: species or system guinea pig
In short: (§1)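 Sigma-1: guinea pig brain membranes with 3H-PENT. Sigma-2: rat liver membranes from Sprague-Dawley rats with 3H-DTG, plus 1 μM dextrallorphane to mask sigma-1 sites.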

[2] = target: T1, sigma-2 receptor (Rattus norvegicus, UniProt Q5U3Y7); assay: Sigma-2 receptor competitive binding assay
T1 sequence (Q5U3Y7 1-176): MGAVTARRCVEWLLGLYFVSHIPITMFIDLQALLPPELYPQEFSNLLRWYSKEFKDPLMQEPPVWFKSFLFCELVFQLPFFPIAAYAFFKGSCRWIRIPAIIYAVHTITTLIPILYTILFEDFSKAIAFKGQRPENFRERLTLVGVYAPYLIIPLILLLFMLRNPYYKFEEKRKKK
In short: as §1

[3] = system: B16F1 melanoma cells; assay: In vitro uptake assay in melanoma cells; format: cell-based, mouse; details: 1×10^6 cells/tube, 60 min, room temperature, n=3 tubes
In short: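 B16F1 mouse melanoma cells grown in DMEM with 10% FBS at 37°C, 5% CO2. At 80–90% confluence they were trypsinized and resuspended in PBS pH 7.4. Aliquots of 1×10^5, 5×10^5, 8×10^5 and 1×10^6 cells in triplicate tubes got ~200 Kcpm radiotracer for 1 hr at 22°C. Tubes were centrifuged and pellets washed with PBS; wash and pellet were gamma-counted. Uptake = % of total added activity in pellet.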

[4] = Tissue distribution studies in normal ICR mice; format: in vivo; details: tail vein, mean±SEM n=5
In short: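 Normal ICR mice (6–8 weeks) received ~15 μCi radiotracer in 100 μL saline by tail vein. At 30, 60, 120 and 180 min mice were euthanized; tissues removed, washed with PBS, weighed and gamma-counted with an injected-dose standard. Values expressed as %ID/g; group differences by unpaired Student's t-test, P<0.05.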

[5] = Lipophilicity, shake flask 1-octanol/PBS pH 7.4; format: physicochemical; details: 1-octanol/phosphate-buffered saline
In short: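 Shake-flask partition: ~500 Kcpm radiotracer added to 1 mL 1-octanol plus 1 mL PBS pH 7.4, in triplicate. Tubes vortexed 3 min and layers allowed to separate. 100 μL aliquots of each phase counted for radioactivity; log P calculated from the counts.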

[6] = system: B16F1 melanoma tumor xenograft; assay: Tissue distribution studies in C57 mice bearing B16F1 tumor xenograft; format: in vivo; details: for F-18 uptake in brain, Percent Injected Dose per gram Tissue / F-18 uptake in heart, Percent Injected Dose per gram Tissue / F-18 uptake in intestine, Percent Injected Dose per gram Tissue / F-18 uptake in kidneys, Percent Injected Dose per gram Tissue / F-18 uptake in liver, Percent Injected Dose per gram Tissue / F-18 uptake in lung, Percent Injected Dose per gram Tissue / F-18 uptake in muscle, Percent Injected Dose per gram Tissue / F-18 uptake in spleen, Percent Injected Dose per gram Tissue / F-18 uptake in the tumor / F-18 uptake in blood, Percent Injected Dose per gram Tissue / F-18 uptake in bone, Percent Injected Dose per gram Tissue: C57 mice bearing B16F1 melanoma tumor xenograft; for F-18 uptake in brain, Percent Injected Dose per gram Tissue / F-18 uptake in heart, Percent Injected Dose per gram Tissue / F-18 uptake in intestine, Percent Injected Dose per gram Tissue / F-18 uptake in kidneys, Percent Injected Dose per gram Tissue / F-18 uptake in liver, Percent Injected Dose per gram Tissue / F-18 uptake in lung, Percent Injected Dose per gram Tissue / F-18 uptake in muscle, Percent Injected Dose per gram Tissue / F-18 uptake in spleen, Percent Injected Dose per gram Tissue / F-18 uptake in blood, Percent Injected Dose per gram Tissue / F-18 uptake in bone, Percent Injected Dose per gram Tissue: tail vein, mean±SEM n=5; for F-18 uptake in the tumor: n=5
In short: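 C57 mice (6–8 weeks) inoculated in the right flank with ~5×10^6 B16F1 cells in 0.1 mL Matrigel:PBS (50:50). Studied once tumors exceeded 200 mm³. ~15 μCi radiotracer in 100 μL saline given by tail vein. Mice euthanized at 30, 60, 120 and 180 min; tissues washed, weighed and gamma-counted against an injected-dose standard. %ID/g ([…], n=5) and tumor-to-tissue ratios reported.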

[7] = C57 normal mice, cited from earlier work
[8] = C57 mice bearing B16F1 melanoma tumor, 180 min post-injection

Sequence of sigma-1 receptor (Q60492 whole entry): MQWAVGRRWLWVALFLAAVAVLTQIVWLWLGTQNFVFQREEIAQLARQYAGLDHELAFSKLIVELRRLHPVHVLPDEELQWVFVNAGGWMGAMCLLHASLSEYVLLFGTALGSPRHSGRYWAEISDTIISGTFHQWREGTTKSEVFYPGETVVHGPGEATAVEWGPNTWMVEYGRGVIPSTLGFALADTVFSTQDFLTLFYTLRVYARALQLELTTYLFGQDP

## CCN(CC)CCNC(=O)c1ccc(F)cc1 [DAFBA, N-(2-diethylaminoethyl)-4-fluorobenzamide]
[1]
  IC50: > 1000 nM
[2]
  IC50: > 1000 nM

## CCN(CC)CCNC(=O)c1ccc([18F])cc1 [[^18F]-DAFBA, N-(2-diethylaminoethyl)-4-[^18F]fluorobenzamide]
[3]
  percent uptake by cells (percent of total added radioactivity): 5.60±2.67%
[4]; 30 min post injection
  F-18 uptake in blood, Percent Injected Dose per gram Tissue: 0.78 ± 0.07 %ID/g
  F-18 uptake in bone, Percent Injected Dose per gram Tissue: 0.81 ± 0.19 %ID/g
  F-18 uptake in brain, Percent Injected Dose per gram Tissue: 2.16 ± 0.32 %ID/g
  F-18 uptake in heart, Percent Injected Dose per gram Tissue: 1.10 ± 0.14 %ID/g
  F-18 uptake in kidneys, Percent Injected Dose per gram Tissue: 4.13 ± 0.68 %ID/g
  F-18 uptake in liver, Percent Injected Dose per gram Tissue: 3.12 ± 0.62 %ID/g
  F-18 uptake in lung, Percent Injected Dose per gram Tissue: 1.75 ± 0.43 %ID/g
  F-18 uptake in muscle, Percent Injected Dose per gram Tissue: 0.88 ± 0.13 %ID/g
  F-18 uptake in spleen, Percent Injected Dose per gram Tissue: 2.35 ± 0.07 %ID/g
[4]; 60 min post injection
  F-18 uptake in blood, Percent Injected Dose per gram Tissue: 0.67 ± 0.05 %ID/g
  F-18 uptake in brain, Percent Injected Dose per gram Tissue: 1.54 ± 0.24 %ID/g
  F-18 uptake in heart, Percent Injected Dose per gram Tissue: 0.92 ± 0.10 %ID/g
  F-18 uptake in intestine, Percent Injected Dose per gram Tissue: 1.39 ± 0.54 %ID/g
  F-18 uptake in liver, Percent Injected Dose per gram Tissue: 3.61 ± 0.48 %ID/g
  F-18 uptake in lung, Percent Injected Dose per gram Tissue: 1.84 ± 0.41 %ID/g
  F-18 uptake in muscle, Percent Injected Dose per gram Tissue: 0.65 ± 0.11 %ID/g
  F-18 uptake in spleen, Percent Injected Dose per gram Tissue: 1.87 ± 0.46 %ID/g
[4]; 120 min post injection
  F-18 uptake in brain, Percent Injected Dose per gram Tissue: 0.52 ± 0.07 %ID/g
  F-18 uptake in heart, Percent Injected Dose per gram Tissue: 0.28 ± 0.05 %ID/g
  F-18 uptake in intestine, Percent Injected Dose per gram Tissue: 0.26 ± 0.26 %ID/g
  F-18 uptake in kidneys, Percent Injected Dose per gram Tissue: 1.58 ± 0.51 %ID/g
[4]; 180 min post injection
  F-18 uptake in blood, Percent Injected Dose per gram Tissue: 0.21 ± 0.03 %ID/g
  F-18 uptake in bone, Percent Injected Dose per gram Tissue: 0.24 ± 0.10 %ID/g
  F-18 uptake in heart, Percent Injected Dose per gram Tissue: 0.23 ± 0.03 %ID/g
  F-18 uptake in intestine, Percent Injected Dose per gram Tissue: 0.40 ± 0.11 %ID/g
  F-18 uptake in kidneys, Percent Injected Dose per gram Tissue: 1.34 ± 0.36 %ID/g
  F-18 uptake in liver, Percent Injected Dose per gram Tissue: 1.12 ± 0.20 %ID/g
  F-18 uptake in lung, Percent Injected Dose per gram Tissue: 0.49 ± 0.07 %ID/g
  F-18 uptake in spleen, Percent Injected Dose per gram Tissue: 0.53 ± 0.08 %ID/g
[5]
  logP: 1.7
[6]; 30 min post injection
  F-18 uptake in brain, Percent Injected Dose per gram Tissue: 2.02 ± 0.35 %ID/g
  F-18 uptake in heart, Percent Injected Dose per gram Tissue: 1.25 ± 0.28 %ID/g
  F-18 uptake in intestine, Percent Injected Dose per gram Tissue: 1.94 ± 0.51 %ID/g
  F-18 uptake in kidneys, Percent Injected Dose per gram Tissue: 4.50 ± 1.33 %ID/g
  F-18 uptake in liver, Percent Injected Dose per gram Tissue: 3.27 ± 0.90 %ID/g
  F-18 uptake in lung, Percent Injected Dose per gram Tissue: 2.46 ± 1.27 %ID/g
  F-18 uptake in muscle, Percent Injected Dose per gram Tissue: 1.09 ± 0.18 %ID/g
  F-18 uptake in spleen, Percent Injected Dose per gram Tissue: 2.14 ± 0.41 %ID/g
[6]; 60 min post injection
  F-18 uptake in the tumor: 7.00±2.76 %ID/g
  F-18 uptake in blood, Percent Injected Dose per gram Tissue: 0.68 ± 0.21 %ID/g
  F-18 uptake in bone, Percent Injected Dose per gram Tissue: 0.90 ± 0.27 %ID/g
  F-18 uptake in brain, Percent Injected Dose per gram Tissue: 1.68 ± 0.43 %ID/g
  F-18 uptake in heart, Percent Injected Dose per gram Tissue: 1.27 ± 0.50 %ID/g
  F-18 uptake in intestine, Percent Injected Dose per gram Tissue: 1.98 ± 0.88 %ID/g
  F-18 uptake in kidneys, Percent Injected Dose per gram Tissue: 5.38 ± 1.86 %ID/g
  F-18 uptake in liver, Percent Injected Dose per gram Tissue: 5.01 ± 2.06 %ID/g
  F-18 uptake in lung, Percent Injected Dose per gram Tissue: 2.48 ± 1.27 %ID/g
  F-18 uptake in muscle, Percent Injected Dose per gram Tissue: 1.10 ± 0.38 %ID/g
  F-18 uptake in spleen, Percent Injected Dose per gram Tissue: 1.83 ± 0.54 %ID/g
[6]; 120 min post injection
  F-18 uptake in the tumor: 6.57±1.66 %ID/g
  F-18 uptake in bone, Percent Injected Dose per gram Tissue: 0.57 ± 0.32 %ID/g
  F-18 uptake in brain, Percent Injected Dose per gram Tissue: 0.64 ± 0.40 %ID/g
  F-18 uptake in kidneys, Percent Injected Dose per gram Tissue: 1.41 ± 0.11 %ID/g
  F-18 uptake in liver, Percent Injected Dose per gram Tissue: 2.35 ± 1.20 %ID/g
  F-18 uptake in lung, Percent Injected Dose per gram Tissue: 1.47 ± 0.47 %ID/g
  F-18 uptake in muscle, Percent Injected Dose per gram Tissue: 0.57 ± 0.54 %ID/g
  F-18 uptake in spleen, Percent Injected Dose per gram Tissue: 0.71 ± 0.37 %ID/g
[6]; 180 min post injection
  F-18 uptake in blood, Percent Injected Dose per gram Tissue: 0.13 ± 0.03 %ID/g
  F-18 uptake in bone, Percent Injected Dose per gram Tissue: 0.17 ± 0.05 %ID/g
  F-18 uptake in brain, Percent Injected Dose per gram Tissue: 0.29 ± 0.05 %ID/g
  F-18 uptake in heart, Percent Injected Dose per gram Tissue: 0.21 ± 0.04 %ID/g
  F-18 uptake in kidneys, Percent Injected Dose per gram Tissue: 0.83 ± 0.23 %ID/g
  F-18 uptake in muscle, Percent Injected Dose per gram Tissue: 0.17 ± 0.03 %ID/g
  F-18 uptake in spleen, Percent Injected Dose per gram Tissue: 0.44 ± 0.25 %ID/g
[6]; C57 mice bearing B16F1 melanoma tumor, 60 min post-injection
  tumor to blood ratio: 8.3±3
[6]; [8]
  tumor to liver ratio: 6.33±1.9
  tumor to lung ratio: 21.90±4.68 and > 20
  tumor to muscle ratio: 32.91±6.11 and > 20
  tumor to spleen ratio: 14.90±6.47

## CCN(CC)CCNC(=O)c1ccc(OC)c(I)c1 [[^*I]IMBA, [^*I]N-(2-diethylaminoethyl) 3-iodo 4-methoxybenzamide]
[7]; 60 min post injection
  radioiodine uptake in blood: 0.84±0.08 %ID/g
  radioiodine uptake in liver: 3.09±0.45 %ID/g
  radioiodine uptake in lungs: 1.06±0.23 %ID/g
[7]
  radioiodine uptake in intestine: 7.70±4.70 %ID/g
  radioiodine uptake in the stomach: 9.72±1.51 %ID/g
